# Source: PubChem BioAssay
# Rows were chosen to be rich in hits. Some 2.3% of all compounds tested hit in one or more screens of this group.
# TRPC4 act – TRPC4 (mouse) channel activation. Q9QUQ5. HEK293 TRPC4beta/mu-opioid, Fluo4 calcium fluorescence; active compounds read high. B-score at 10 µM. actives 0.49% (n = 310,000);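 active = B-score above 5 SD of library B-scores, and initial fluorescence ratio not above library mean plus 5 SD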;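 also: positive B-score marks a calcium rise read as TRPC4 activation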
#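 Technique: kinetic Fluo4 calcium fluorescence; Test system: TRPC4beta and mu-opioid receptor HEK293 stable cells; Measure: B-scored integrated calcium fluorescence ratio; Benchmarks: low control buffer alone, high control maximal DAMGO; Schedule: 45 min room-temperature Fluo4 loading, 110 s read.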
# TRPC6 inh – inhibitors of mouse TRPC6 channel | HEK293-TRPC6, membrane potential dye, ACh-evoked depolarization; active compounds read low | actives 1.1% (n = 310,000) | Q61143 | AID 2553 | B-score at 10 µM;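 active = B-score under library mean minus 3 SD, initial fluorescence not abnormally high, positive integrated signal ratio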;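 also: B-score derived from integrated fluorescence ratio over the kinetic read; more negative B-score means stronger inhibition of depolarization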
# Target sequence (Q61143 whole entry, looked up): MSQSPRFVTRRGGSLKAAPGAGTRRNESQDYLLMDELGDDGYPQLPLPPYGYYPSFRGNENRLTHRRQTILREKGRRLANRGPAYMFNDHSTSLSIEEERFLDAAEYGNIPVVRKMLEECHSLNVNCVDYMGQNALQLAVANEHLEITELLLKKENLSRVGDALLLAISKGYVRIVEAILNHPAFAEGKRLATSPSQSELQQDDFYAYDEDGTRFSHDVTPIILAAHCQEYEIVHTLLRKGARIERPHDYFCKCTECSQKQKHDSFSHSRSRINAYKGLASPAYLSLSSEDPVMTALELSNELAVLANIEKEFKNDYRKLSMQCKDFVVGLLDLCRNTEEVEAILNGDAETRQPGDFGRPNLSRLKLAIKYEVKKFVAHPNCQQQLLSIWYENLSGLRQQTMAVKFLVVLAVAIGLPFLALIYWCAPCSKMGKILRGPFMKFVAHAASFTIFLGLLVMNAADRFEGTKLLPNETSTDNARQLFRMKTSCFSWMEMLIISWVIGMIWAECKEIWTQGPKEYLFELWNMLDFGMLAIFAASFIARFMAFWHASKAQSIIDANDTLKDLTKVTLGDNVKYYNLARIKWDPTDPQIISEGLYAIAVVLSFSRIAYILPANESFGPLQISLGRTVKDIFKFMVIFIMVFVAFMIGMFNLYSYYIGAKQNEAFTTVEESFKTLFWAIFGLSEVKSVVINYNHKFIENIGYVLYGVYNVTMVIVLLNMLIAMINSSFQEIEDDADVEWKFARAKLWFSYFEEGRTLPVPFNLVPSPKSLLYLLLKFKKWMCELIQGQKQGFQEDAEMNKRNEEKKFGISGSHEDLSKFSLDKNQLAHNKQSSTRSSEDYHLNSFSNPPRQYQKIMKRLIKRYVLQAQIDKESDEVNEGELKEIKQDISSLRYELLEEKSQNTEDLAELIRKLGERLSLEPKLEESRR
# TRPC4 potent – allosteric potentiators of mouse TRPC4 channel. B-score at 10 µM. AID 2227. actives 0.42% (n = 310,000). HEK293 TRPC4beta/mu-opioid, DAMGO EC20, Fluo-4 Ca2+ flux; active compounds read high. Q9QUQ5;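 active = B-score of calcium response area above 5 SD of library B-scores, with initial fluorescence ratio within 5 SD of library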
# TRPC4 block – TRPC4 (mouse) channel inhibition | Q9QUQ5 | HEK293 TRPC4beta/mu-opioid, DAMGO-evoked Fluo4 calcium flux; active compounds read low | B-score at 10 µM | actives 0.39% (n = 300,000);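 active = B-score over 3 SD under the library average, no early fluorescence shift, positive overall ratio signal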
#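 Signal: kinetic Fluo4 fluorescence imaging of calcium influx. Material: stable TRPC4beta/mu-opioid receptor HEK293 cells. Probe or stimulus: DAMGO in two steps, submaximal then maximal.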
# TRPC6 act – mouse TRPC6 channel activation | HEK293-TRPC6 membrane potential dye fluorescence; active compounds read high | B-score at 10 µM | actives 0.13% (n = 310,000);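 active = B-score of the integrated fluorescence ratio above library mean plus 3 SD, and starting fluorescence ratio within library mean plus 5 SD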;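 also: higher score means more depolarization so channel activation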
# Numbers stand for hits; n = inactive.
SMILES,TRPC4 act,TRPC6 inh,TRPC4 potent,TRPC4 block,TRPC6 act
Cc1ccc(S(=O)(=O)NCc2ccccc2)cc1C(=O)N(C)Cc1ccccc1F,n,n,n,n,n
COC(=O)c1c(NC(=O)CN2CCN(Cc3ccc4c(c3)OCO4)CC2)sc(C)c1C,n,n,n,n,n
Cc1ccc(CN2C(=O)C(C)Nc3ncnc(N4CCOCC4)c32)cc1 (stereo not given),n,n,n,n,n
O=C(NC1CC1)C1CCN(C2CCN(C(=O)CSc3ccccc3)CC2)CC1,n,n,n,n,n
CCN1C(=O)CSC1=Nc1ccc(Cl)c(Cl)c1,n,n,n,-6,n
CS(=O)(=O)N1CCN(c2ccccc2NC(=O)CSc2ccc(Cl)cc2)CC1,n,n,10,n,n
O=C1CC(N2CCN(c3nc4ccccc4s3)CC2)C(=O)N1c1ccc(F)cc1 (stereo not given),n,n,14,n,n
COc1ccc(-c2nn(-c3ccccc3C)cc2CNCc2cccnc2)cc1F,178,n,n,n,n
CC(C)(C)[C@H]1C=C(C(=O)Nc2ccccc2)O[C@@H](OCc2ccc(CO)cc2)C1,n,n,n,n,n
CCOC(=O)C1(CCOc2ccccc2)CCN(Cc2nccn2CC)CC1,n,n,n,n,n
Cc1cc([N+](=O)[O-])nn1Cc1noc(C(=O)NCCc2ccccn2)n1,79,n,n,n,n
Cc1ccc(S(=O)(=O)CCC(=O)NCCC2=CCCCC2)cc1,n,n,n,n,n
COCc1cc(CN2CCCC(C(=O)c3cccc(C(F)(F)F)c3)C2)ccc1OC (stereo not given),n,n,n,n,n
Cc1cccc2cc(CN(Cc3nnnn3C3CCCC3)C3CCCCC3)c(=O)[nH]c12,n,n,n,n,n
CN(C)c1nc(N/N=C/c2c[nH]c3ccccc23)nc(N2CCOCC2)n1,n,n,n,n,n
COc1ccc(CCNS(=O)(=O)CCNC(=O)c2ccc3c(c2)OCO3)cc1,n,n,n,n,n
O=C(Nc1ccc2c(c1)OCO2)N1CCN(c2ncc(C(F)(F)F)cc2Cl)CC1,55,n,n,n,n
CCCCC(=O)N1CCN(c2nc3ccc(F)cc3s2)CC1,78,n,n,n,n
CC(C)Cn1c(CN(C)Cc2ccccc2)nc2c1c(=O)n(C)c(=O)n2C,n,n,n,n,n
CNCC(=O)N1CCN(c2ncc(C(F)(F)F)cc2Cl)CC1,189,n,n,n,n
CS(=O)(=O)N(CC(O)CON=C1c2ccccc2-c2ccccc21)c1ccc(F)cc1 (stereo not given),n,n,n,n,n
Fc1ccc(C(c2nnnn2Cc2ccco2)N2CCN(C3CCCCC3)CC2)cc1 (stereo not given),196,n,n,n,n
Cc1cc(Cl)ccc1NC(=S)NCc1ccc(F)cc1,n,n,n,n,n
CC(C)(CSc1ccccn1)NS(=O)(=O)c1ccc(Cl)cc1,n,n,10,n,n
CCN(CC)S(=O)(=O)c1cc(C(=O)NCCN2CCOCC2)ccc1Cl,n,n,n,n,n
SMILES,TRPC4 act,TRPC6 inh,TRPC4 potent,TRPC4 block,TRPC6 act
COc1ccc(-n2c(O)c(/C=N/NS(=O)(=O)c3ccc(C)c([N+](=O)[O-])c3)c3ccccc3c2=O)cc1OC,56,n,n,n,n
CCn1nccc1C(=O)Nc1cc(Cl)cc(Cl)c1,n,n,n,-5,n
CCN1C(=O)/C(=C/C=C2/Sc3ccccc3N2CCO)SC1=S,n,n,n,n,n
COc1ccccc1CCc1nnc(CCC(=O)NC(C)Cc2cccnc2)o1 (stereo not given),n,n,n,n,n
CCC(C)(C)n1nnnc1CN(Cc1cccs1)Cc1cc2cc(OC)ccc2[nH]c1=O,n,n,11,n,n
COC(=O)c1ccccc1NC(=O)CN1CCC(NC(=O)c2ccc(C)cc2)CC1,n,n,n,n,n
CCOc1ccc(C2Nc3cccc4cccc(c34)N2)cc1OC,n,n,n,n,n
COc1ccc(CN(C(=O)c2snc(C(N)=O)c2N)C(CC(C)C)C(=O)NC2CCCCC2)cc1 (stereo not given),n,n,n,-7,n
c1ccc(CN2C3=NCCCN3c3ccccc32)cc1,n,n,n,n,n
CCn1c(NC2CCCCC2)nc2ccccc21,n,n,n,-6,n
